Laboratory results as given in ChEMBL document CHEMBL4842389, “Discovery of Dolastatinol: A Synthetic Analog of Dolastatin 10 and Low Nanomolar Inhibitor of Tubulin Polymerization” (ACS Med Chem Lett, 2021).
The source made the active and inactive calls. The rule behind the calls is not given here. Square brackets hold non-standard residues; d marks the D form. Peptide text beside a SMILES is read from it. Dolaproine = CO[C@@H]([C@@H]1CCCN1)[C@@H](C)C(=O)O; Dil = CC[C@H](C)[C@H](NC)[C@@H](CC(=O)O)OC; NMeV = CN[C@H](C(=O)O)C(C)C

How the values were obtained:
[1] = molecular target: Tubulin (Homo sapiens) (UniProt P68371+Q9H4B7+P0DPH7+P68366+Q13509+Q71U36+P04350+Q3ZCM7+P07437+P68363+Q9BQE3+Q6PEY2+Q13885+Q9BVA1+Q9BUF5); assay: Inhibition of microtubule in human MDA-MB-231 cells assessed as reduction in microtubule network in interphase cells measured after 24 hrs by DAPI staining based immunofluorescence microscopic analysis; assay type: cell-based; settings: dose 5-625 nM
How it was run: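 MDA-MB-231 cells (10 000/well, 70–80% confluent) treated 24 h at 5, 25, 125 and 625 nM in DMEM. Fixed in 4% paraformaldehyde, permeabilized with 0.2% Triton X-100, blocked in 5% BSA, stained with anti-α-tubulin (DM1A, 1:800, 16 h) and Alexa Fluor 488 secondary, nuclei with DAPI. Imaged at 40×; interphase microtubule network quantified, unpaired two-tailed t test.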

[2] = test system: MDA-MB-231; assay: Cell cycle arrest in human MDA-MB-231 cells assessed as accumulation at G2/M phase at 125 nM after 24 hrs by RNaseA/propidium iodide staining based FACSCalibur flow cytometry (reference value: 26.37 %); assay type: functional
[3] = test system: MDA-MB-231; assay: Cell cycle arrest in human MDA-MB-231 cells assessed as accumulation at S phase at 125 nM after 24 hrs by RNaseA/propidium iodide staining based FACSCalibur flow cytometry (reference value: 19.96 %); assay type: functional
[4] = test system: MDA-MB-231; assay: Cell cycle arrest in human MDA-MB-231 cells assessed as accumulation at G1 phase at 125 nM after 24 hrs by RNaseA/propidium iodide staining based FACSCalibur flow cytometry (reference value: 37.64 %); assay type: functional
[5] = test system: MDA-MB-231; assay: Cell cycle arrest in human MDA-MB-231 cells assessed as accumulation at sub G1 phase at 125 nM after 24 hrs by RNaseA/propidium iodide staining based FACSCalibur flow cytometry (reference value: 3.27 %); assay type: functional
[6] = test system: MDA-MB-231; assay: Inhibition of cell migration in human MDA-MB-231 cells assessed as reduction of cell mobility at 5 nM measured at 24 hrs by well scratch method; assay type: functional, cell-based
How it was run: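 MDA-MB-231 cells (3 × 10^4/well) attached overnight, then exposed to 5 nM in serum-free DMEM for 48 h. Monolayer scratched, debris washed off, complete medium added without drug. Images taken at 10× at 0 h and after 24 h; percentage wound coverage quantified. Two-tailed unpaired t test.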

[7] = test system: MDA-MB-231; assay: Cytotoxicity against human MDA-MB-231 cells assessed as reduction in cell viability incubated for 96 hrs by XTT assay; assay type: functional, cell-based
How it was run: (§1)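 XTT viability assay on human breast cancer cells. Cells were seeded at 5000 cells/well, left to adhere overnight, then exposed to increasing compound concentrations for 96 h in complete medium with DMSO below 0.05% final. Wells were washed and refed, then given XTT reagent for 3 h, with absorbance read at 450 nm. Response was normalized to DMSO controls. Tetraplicates, three independent experiments. IC50 from a four-parameter variable-slope fit.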

[8] = test system: BT-474; assay: Cytotoxicity against human BT-474 cells assessed as reduction in cell viability incubated for 96 hrs by XTT assay; assay type: functional, cell-based; settings: BT-474, 96 h; how it was run: as §1
[9] = test system: SK-BR-3; assay: Cytotoxicity against human SKBR3 cells assessed as reduction in cell viability incubated for 96 hrs by XTT assay; assay type: functional, cell-based; settings: SK-BR-3, 96 h; how it was run: as §1
[10] = test system: MDA-MB-231; assay: Induction of mitochondrial disintegration in human MDA-MB-231 cells at 625 nM measured after 24 hrs by Mitotracker green dye based fluorescence microscopy; assay type: functional, cell-based
How it was run: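 MDA-MB-231 cells (7000/well) grown overnight in DMEM with 10% FBS, then given 5, 25, 125 or 625 nM for 24 h. Live cells labelled 30 min with 75 nM MitoTracker Green FM in serum- and phenol red-free DMEM, counterstained with DAPI for 15 min, and imaged by fluorescence microscopy at 40× to view mitochondrial fission.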

CC[C@H](C)[C@@H]([C@@H](CC(=O)N1CCC[C@H]1[C@H](OC)[C@@H](C)C(=O)N[C@@H](Cc1ccccc1)C(=O)O)OC)N(C)C(=O)[C@@H](NC(=O)[C@@H](NC)C(C)C)C(C)C (H-[NMeV]V[Dil][Dolaproine]F-OH)
inhibition [1]: Dose-Dependent Effect | Activity [2]: 32.79% | Activity [3]: 16.11% | Activity [4]: 30.88% | Activity [5]: 9.66% | inhibition [6]: Active | IC50 [7]: Not Active | IC50 [8]: 8.8 nM | IC50 [9]: 5.3 nM | Activity [10]: inactive
